Data: paper PMC12062462 (Nature Communications, 2025)

Columns and labels:
[1] = molecular target: mRIPK3^KD R69H (Mus musculus, UniProt Q9QZL0, C111A/R69H); experiment: Size-exclusion chromatography; conditions: protein 10 mg/mL, compound 1 mM
Outline: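 Mouse RIPK3 kinase domain 1-313 (C111A/R69H, C-terminal 10×His) was expressed in Sf-9 cells by baculovirus, with 10 µM test compound or DMSO added to the lysate. Ni-NTA eluate was concentrated to 10 mg/mL, incubated with 1 mM compound and centrifuged at 17,000 g for 15 min. It was then run on Superdex 200 Increase 10/300 in 25 mM Tris pH 8.0, 150 mM NaCl, 5 mM DTT plus 10 µM compound. Three independent runs.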

[2] = test system: L929 RIPK3-/- + RIPK3 K51A cells; experiment: Cell viability assay with or without zVAD, L929 RIPK3-/- + RIPK3 K51A; type: cell-based, mouse; conditions: 1.6 μM, without zVAD
Outline: (§1)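 L929 cells were grown in MEM with 10% FBS. RIPK3 was knocked out by CRISPR/Cas9 (sgRNA against mouse RIPK3), and knockout was confirmed by sequencing and immunoblot. Knockout lines with or without re-expressed RIPK3 K51A or K51A/R69H were seeded at 10,000–20,000 cells/well and left to attach for 24 h. Cells were exposed to test compound alone or with zVAD for 18–20 h. Viability was read by CCK-8 (1–2 h, 37 °C, A450). Three experiments in triplicate; CC50 by nonlinear regression.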

[3] = test system: L929 RIPK3-/- + RIPK3 K51A/R69H cells; experiment: Cell viability assay with or without zVAD, L929 RIPK3-/- + RIPK3 K51A/R69H; type: cell-based, mouse
Outline: as §1

[4] = molecular target: RIPK3-RIPK1 interaction (Mus musculus, UniProt Q9QZL0); experiment: RIPK1 immunoprecipitation; type: cell-based; conditions: L929, 10 µM, 5 hours
Sequence of RIPK3-RIPK1 interaction (Q9QZL0 whole entry): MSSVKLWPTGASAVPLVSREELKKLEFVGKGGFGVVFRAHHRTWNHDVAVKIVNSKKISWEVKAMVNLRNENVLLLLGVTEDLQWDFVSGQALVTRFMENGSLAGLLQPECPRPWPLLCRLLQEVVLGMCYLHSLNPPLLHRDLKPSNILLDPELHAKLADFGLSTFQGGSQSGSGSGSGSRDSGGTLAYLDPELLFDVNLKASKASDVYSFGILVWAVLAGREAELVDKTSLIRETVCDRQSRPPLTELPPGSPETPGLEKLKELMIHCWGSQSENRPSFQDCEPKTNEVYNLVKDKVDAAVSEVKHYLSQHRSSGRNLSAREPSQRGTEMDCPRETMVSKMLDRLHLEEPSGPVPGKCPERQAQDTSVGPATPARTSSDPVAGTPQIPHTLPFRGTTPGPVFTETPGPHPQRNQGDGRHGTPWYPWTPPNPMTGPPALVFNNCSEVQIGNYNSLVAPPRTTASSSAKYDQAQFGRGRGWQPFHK
Outline: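 Lysates were cleared at 17,000 g for 15 min at 4 °C, and an input sample was kept. Lysate was incubated with anti-RIPK1 antibody on protein A/G magnetic beads for 2 h at 4 °C. Co-precipitated RIPK3 was detected by Western blot. Normalized quantification came from three independent experiments.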

[5] = test system: HT29 cells (TNF-α-induced necroptosis); experiment: Necroptosis induction and inhibition assay in HT29; type: cell-based, human; conditions: for EC50: Homo sapiens, HT-29, read-out: EC50^HT29 against TNF-α-induced necroptosis, zVAD (20 μM), human TNF-α (40 ng/mL), Smac mimetic SM-164 (100 nM), CCK-8
[6] = test system: caspase 3 and caspase 8 cleavage in L929 cells; experiment: Western blot of caspase 3 and caspase 8 cleavage in L929 cells; type: cell-based, mouse; conditions: L929, 3 hours
Outline: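 L929 cells in 12-well plates at about 80% confluency were exposed for 3 h to test compound, DMSO or medium, each with 10 µM zVAD. Cells were lysed at room temperature in a Triton X-100/Tris-based 1× SDS sample buffer and boiled 10 min. Proteins were run on 15% SDS-PAGE and blotted to PVDF. Membranes were blocked in 5% milk and probed for caspase 3 and caspase 8 cleavage overnight at 4 °C. Three independent experiments.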

[7] = test system: L929 cells (TNF-α-induced necroptosis); experiment: Necroptosis induction and inhibition assay in L929; type: cell-based, mouse; conditions: for EC50: Mus musculus, L929, read-out: EC50^L929 against TNF-α-induced necroptosis, mouse TNF-α (20 ng/mL) and zVAD (10 μM), CCK-8
[8] = test system: panel of 291 kinases; conditions: 1 µM, overlapping panel of 272 kinases; ref 30 (Mandal et al., 2014); cited from earlier work
[9] = test system: caspase 3 activity in L929 cell lysates; experiment: Caspase 3 activity in L929 cell lysates; type: cell-based, mouse
Outline: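 L929 cells were cultured 12 h in 12-well plates, then exposed to test compound or DMSO for 0, 1, 2, 3 or 4 h. Protein was measured by BCA. Lysate was incubated with Ac-DEVD-pNA overnight at 37 °C and read at A405 minus blank. Three experiments, each in triplicate.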

[10] = test system: RIPK3 and MLKL phosphorylation in L929 cells; experiment: Western blot of RIPK3 and MLKL phosphorylation, L929; type: cell-based, mouse; conditions: L929, inhibitors at 3 and 10 µM, necroptosis induced for 3 hours
Outline: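 L929 cells were grown in 6-well plates to about 80% confluency and given test compound or DMSO with zVAD (10 μM) for 1-2 h. Mouse TNF-α (20 ng/mL) was then added for 3 h. Cells were washed three times in cold PBS and lysed in 10 mM Tris-HCl pH 8.0, 1% SDS, 1 mM orthovanadate with protease and phosphatase inhibitors. Lysates were boiled for 10 min and stored at -80 °C. Phospho-RIPK3 and phospho-MLKL were immunoblotted after 10% SDS-PAGE and PVDF transfer.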

[11] = test system: L929^RIPK3-/- cells; experiment: Cell viability assay with or without zVAD, L929 RIPK3 knockout; type: cell-based, mouse
Outline: as §1

[12] = test system: RIPK3 and MLKL phosphorylation in HT29 cells; experiment: Western blot of RIPK3 and MLKL phosphorylation, HT29; type: cell-based, human; conditions: HT29, inhibitors at 3 and 10 µM, necroptosis induced for 3 hours
Outline: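 HT29 cells were grown in 12-well plates to about 80% confluency and given test compound or DMSO with zVAD (20 μM) for 1-2 h. Necroptosis was then induced with human TNF-α (40 ng/mL) plus SM-164 (100 nM) for 3 h. Cells were washed three times in cold PBS and lysed for 10 min at room temperature in RIPA buffer with protease and phosphatase inhibitors and SDS loading buffer. Phospho-RIPK3 and phospho-MLKL were immunoblotted after 10% SDS-PAGE and PVDF transfer.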

[13] = molecular target: RIPK2 (Homo sapiens, UniProt O43353); experiment: ADP-Glo kinase assay, RIPK2; type: biochemical
Sequence of RIPK2 (O43353 1-310): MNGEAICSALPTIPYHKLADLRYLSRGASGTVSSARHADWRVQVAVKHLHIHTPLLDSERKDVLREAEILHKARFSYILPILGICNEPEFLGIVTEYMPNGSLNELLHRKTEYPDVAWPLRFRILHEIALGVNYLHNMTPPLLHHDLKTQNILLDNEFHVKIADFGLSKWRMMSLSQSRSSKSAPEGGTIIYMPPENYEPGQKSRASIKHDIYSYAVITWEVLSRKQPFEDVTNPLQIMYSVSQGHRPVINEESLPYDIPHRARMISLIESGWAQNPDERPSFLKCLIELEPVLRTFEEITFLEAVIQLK
Outline: (§2)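 Human kinase domains were expressed in Sf-9 cells from baculovirus and purified by Ni-NTA then size exclusion: BRK 185-446 (C433T, C-terminal 6×His) and RIPK2 1-310 (C-terminal 10×His). Each was preincubated with test compound or DMSO in 40 mM Tris pH 7.5, 20 mM MgCl2, 0.1 mg/mL BSA. ATP was added to 20 µM final for 1 h at room temperature, and ADP was read by ADP-Glo luminescence.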

[14] = molecular target: panel of 379 human kinases (Homo sapiens, UniProt Q13882); experiment: Selectivity profiling, Eurofins KinaseProfiler; type: biochemical; conditions: read-out: inhibition rate against breast tumor kinase (BRK)
Sequence of panel of 379 human kinases (Homo sapiens, UniProt Q13882) (Q13882 whole entry): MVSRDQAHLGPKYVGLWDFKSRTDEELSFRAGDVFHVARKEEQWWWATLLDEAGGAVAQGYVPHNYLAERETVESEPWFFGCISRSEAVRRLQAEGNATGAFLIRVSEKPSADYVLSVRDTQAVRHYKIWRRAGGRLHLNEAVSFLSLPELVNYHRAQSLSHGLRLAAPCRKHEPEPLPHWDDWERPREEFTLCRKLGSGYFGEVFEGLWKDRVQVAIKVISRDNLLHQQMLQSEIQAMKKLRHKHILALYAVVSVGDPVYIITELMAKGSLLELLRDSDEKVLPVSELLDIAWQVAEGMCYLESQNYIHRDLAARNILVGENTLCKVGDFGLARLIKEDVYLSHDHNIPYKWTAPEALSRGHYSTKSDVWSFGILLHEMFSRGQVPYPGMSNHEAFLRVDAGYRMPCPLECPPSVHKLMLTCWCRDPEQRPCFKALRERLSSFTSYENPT

[15] = test system: panel of 379 human kinases; experiment: Selectivity profiling, Eurofins KinaseProfiler; type: biochemical; conditions: 379 kinases
[16] = molecular target: panel of 379 human kinases (Homo sapiens, UniProt O43353); experiment: Selectivity profiling, Eurofins KinaseProfiler; type: biochemical; conditions: read-out: inhibition rate against RIPK2
Sequence of panel of 379 human kinases (Homo sapiens, UniProt O43353) (O43353 whole entry, the tested form may be a part): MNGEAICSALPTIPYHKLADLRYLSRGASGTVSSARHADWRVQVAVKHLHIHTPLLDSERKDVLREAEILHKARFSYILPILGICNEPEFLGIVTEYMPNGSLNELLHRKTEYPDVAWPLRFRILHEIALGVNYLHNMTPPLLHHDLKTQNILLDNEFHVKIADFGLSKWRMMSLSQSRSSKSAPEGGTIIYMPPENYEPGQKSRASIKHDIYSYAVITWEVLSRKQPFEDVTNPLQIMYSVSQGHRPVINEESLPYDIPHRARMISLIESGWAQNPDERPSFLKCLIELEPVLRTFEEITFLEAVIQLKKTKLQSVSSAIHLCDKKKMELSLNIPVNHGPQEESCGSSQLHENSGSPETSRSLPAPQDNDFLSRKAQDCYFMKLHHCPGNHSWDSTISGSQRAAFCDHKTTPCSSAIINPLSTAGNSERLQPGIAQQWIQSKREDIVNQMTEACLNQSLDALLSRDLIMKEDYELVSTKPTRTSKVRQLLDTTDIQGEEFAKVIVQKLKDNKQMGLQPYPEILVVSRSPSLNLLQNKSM

[17] = molecular target: BRK kinase domain (Homo sapiens, UniProt Q13882, C433T); experiment: ADP-Glo kinase assay, BRK; type: biochemical
Sequence of BRK kinase domain (Q13882 185-446 C433T): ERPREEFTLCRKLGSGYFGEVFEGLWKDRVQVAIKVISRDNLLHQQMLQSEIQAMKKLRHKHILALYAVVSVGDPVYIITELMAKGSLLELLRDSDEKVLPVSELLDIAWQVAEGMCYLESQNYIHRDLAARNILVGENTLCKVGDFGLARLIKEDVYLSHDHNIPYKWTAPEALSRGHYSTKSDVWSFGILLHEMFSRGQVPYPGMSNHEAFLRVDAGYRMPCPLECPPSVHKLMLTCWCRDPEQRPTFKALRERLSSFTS
Outline: as §2

[18] = test system: RIPK3-mediated apoptosis; conditions: cited from earlier work

Sequence of mRIPK3^KD R69H (Q9QZL0 1-313 R69H/C111A): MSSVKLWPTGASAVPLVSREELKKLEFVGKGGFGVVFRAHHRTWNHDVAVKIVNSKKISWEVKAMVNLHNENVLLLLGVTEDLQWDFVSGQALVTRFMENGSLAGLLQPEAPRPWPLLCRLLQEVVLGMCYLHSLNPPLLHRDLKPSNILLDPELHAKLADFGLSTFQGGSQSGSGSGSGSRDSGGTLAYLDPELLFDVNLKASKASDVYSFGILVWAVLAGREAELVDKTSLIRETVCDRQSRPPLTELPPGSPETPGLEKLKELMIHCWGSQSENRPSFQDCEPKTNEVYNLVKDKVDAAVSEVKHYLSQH

Molecule	interaction between RIPK3 and RIPK1 (co-immunoprecipitation) [4]	EC50 [5]	activation of the apoptotic pathway: cleavage of caspase 8 and caspase 3 (Western blot) [6]	EC50 [7]	concentration at which caspase 3 is activated [9]	RIPK3 and MLKL phosphorylation induced by TNF-α (Western blot) [10]	change of CC50 between L929 and L929^RIPK3-/- cells [11]	RIPK3 and MLKL phosphorylation induced by TNF-α (Western blot) [12]	further results
CC(C)S(=O)(=O)c1ccc2nccc(Nc3ccc4scnc4c3)c2c1 [GSK'872, reference compound]	enhances the interaction between RIPK3 and RIPK1	7900 nM	cleavage of caspase 8 and caspase 3	3600 nM	5 µM	–	–	–	elution position of mRIPK3^KD R69H in complex with inhibitor [1]: aligns with a monomer; viability of cells expressing the ATPase-inactive RIPK3 K51A mutant [2]: significantly reduces the viability; apoptosis in cells expressing RIPK3 K51A and R69H double mutation [3]: does not cause such apoptosis; number of kinases inhibited by >65% [8]: 13 kinases
CC[C@@H](C)c1nc2cc(Nc3ccnc4ccc(S(=O)(=O)C(C)C)cc34)ccc2s1.Cl [LK01002, (R)-2-(sec-butyl)-N-(6-(isopropylsulfonyl)quinolin-4-yl)benzo[d]thiazol-5-amine hydrochloride]	neither increase the interaction of RIPK3 with RIPK1	2000 nM	nor activate the apoptotic pathway	4800 nM	> 50 µM	effectively inhibit RIPK3 and MLKL phosphorylation	remain largely unchanged	effectively inhibit RIPK3 and MLKL phosphorylation	–
CC(C)S(=O)(=O)c1ccc2nccc(Nc3ccc4sc(C5CCCC5)nc4c3)c2c1.Cl [LK01003, 2-cyclopentyl-N-(6-(isopropylsulfonyl)quinolin-4-yl)benzo[d]thiazol-5-amine hydrochloride]	neither increase the interaction of RIPK3 with RIPK1	850 nM	nor activate the apoptotic pathway	3700 nM	> 50 µM	effectively inhibit RIPK3 and MLKL phosphorylation	remain largely unchanged	effectively inhibit RIPK3 and MLKL phosphorylation	IC50 [13]: 48 nM; selectivity index (SI), RIPK2 over RIPK3 [13]: 24; inhibition at 1 µM [14]: > 65%; S (35) score ([15]; 1 μM): approximately 0.005; S (35) score ([15]; 10 μM): approximately 0.03; number of kinases with over 65% inhibition rate ([15]; 10 μM): 12 kinases; inhibition at 1 µM [16]: > 65%; IC50 [17]: 248 nM; selectivity index (SI), BRK over RIPK3 [17]: 124
GSK'840	–	–	–	–	–	–	–	–	concentration triggering RIPK3-mediated apoptosis relative to EC50 [18]: approximately twice their EC50 values
CC(C)S(=O)(=O)c1cc2c(Nc3ccc4sc(C5CCCC5)nc4c3)ccnc2cc1OCCO [LK01045, 2-((4-((2-cyclopentylbenzo[d]thiazol-5-yl)amino)-6-(isopropylsulfonyl)quinolin-7-yl)oxy)ethan-1-ol]	neither increase the interaction of RIPK3 with RIPK1	160 nM	nor activate the apoptotic pathway	610 nM	> 50 µM	effectively inhibits RIPK3 and MLKL phosphorylation	remain largely unchanged	effectively inhibits RIPK3 and MLKL phosphorylation	stronger potency compared to GSK'872 (EC50, HT29) ([5]; HT29 necroptosis): ~49 fold; stronger potency compared to LK01003 (EC50, HT29) ([5]; HT29 necroptosis): ~5 fold; stronger potency compared to GSK'872 (EC50, L929) ([7]; L929 necroptosis): approximately 6 fold; stronger potency compared to LK01003 (EC50, L929) ([7]; L929 necroptosis): approximately 6 fold
